6 molecules from ChEMBL document CHEMBL1275401, “2'-Deoxy-2'-spirocyclopropylcytidine revisited: a new and selective inhibitor of the hepatitis C virus NS5B polymerase” (J Med Chem, 2010) can be followed below.

A short description of data set [1]: Cytotoxicity against human MT4 cells expressing LTR-Luc after 3 days by luciferase assay. In kind it is cell-based. In a few lines:
(§1)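 Huh7 cells stably carrying luciferase under the CMV constitutive promoter, or MT4 cells with luciferase under the HIV LTR promoter, were cultured with or without compound dilutions for 3 days at 37 °C in humidified 5% CO₂. Luciferase activity served as the measure of proliferation, giving the CC₅₀ as 50% inhibition of growth. Values are averages of at least four repeats.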

The nature of data set [2]: Tmax in Sprague-Dawley rat at 10 mg/kg, po. The class given is ADME, organism-based. More on the design: dose 10 mg/kg, route oral. The note with it: in vivo. A digest of the protocol: (§2)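 Male Sprague-Dawley rats, three per dose, received a single oral solution in 20% hydroxypropyl-β-cyclodextrin. EDTA blood was collected at 0.5, 1, 2, 4, 7 and 24 h, kept on ice protected from light, and spun at 4 °C within 1 h; plasma was stored at −20 °C. Parent nucleoside was quantified by LC-MS after acetonitrile precipitation (standard curve 5-2000 ng/mL). Noncompartmental analysis.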

Data set [3] is described as follows: Cmax in Sprague-Dawley rat at 60 mg/kg, po. The class given is ADME, organism-based. More on the design: dose 60 mg/kg, route oral. The note with it: in vivo. A digest of the protocol: as §2
A short description of data set [4]: AUC (0 to 7 hrs) in Sprague-Dawley rat at 60 mg/kg, po. Further details: time < 7 hr, dose 60 mg/kg, route oral. The note with it: plasma. In kind it is ADME, organism-based. A digest of the protocol:
as §2

Data set [5] concerns Hepatitis C virus. Description: Antiviral activity against Hepatitis C virus subtype 1b with adaptive mutations of E1202G, T1280I, K1846T […] infected in human HuH7 cells assessed as inhibition of viral replication after 3 days by luciferase assay. The class given is functional, organism-based, Hepacivirus hominis. The note with it: genotype 1b, Huh-7, 72 h. In a few lines: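 Huh7-Rep cells carrying the genotype 1b subgenomic luciferase reporter replicon (clone ET; adaptive mutations E1202G, T1280I, K1846T). 2500 cells per well were exposed to a nine-point 1/4 serial dilution of compound. Replication was read out as luciferase activity, and EC50 was derived from it. Values are averages of at least four repeats.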

Data set [6] is described as follows: Cmax in Sprague-Dawley rat at 10 mg/kg, po. The class given is ADME, organism-based. More on the design: dose 10 mg/kg, route oral. The note with it: in vivo. A digest of the protocol: as §2
Data set [7] is described as follows: Cytotoxicity against human HuH7 cells expressing CMV-Luc after 3 days by luciferase assay. The class given is cell-based, Huh-7. A digest of the protocol:
as §1

Data set [8] is described as follows: AUC (0 to 7 hrs) in Sprague-Dawley rat at 10 mg/kg, po. In kind it is ADME, organism-based. Further details: time < 7 hr, dose 10 mg/kg, route oral. The note with it: plasma. In a few lines:
as §2

The nature of data set [9]: Tmax in Sprague-Dawley rat at 60 mg/kg, po. The class given is ADME, organism-based. Further details: dose 60 mg/kg, route oral. The note with it: in vivo. A digest of the protocol: as §2
Data set [10] in a line: Cmax in Sprague-Dawley rat at 15 mg/kg, po. In kind it is ADME, organism-based. The note with it: in vivo. More on the design: dose 15 mg/kg, route oral. In a few lines:
as §2

The nature of data set [11]: Cmax in Sprague-Dawley rat at 90 mg/kg, po. The class given is ADME, organism-based. More on the design: dose 90 mg/kg, route oral. The note with it: in vivo. In a few lines:
as §2

The nature of data set [12]: Tmax in Sprague-Dawley rat at 15 mg/kg, po. The class given is ADME, organism-based. Further details: dose 15 mg/kg, route oral. The note with it: in vivo. A digest of the protocol: as §2
Data set [13] in a line: AUC (0 to 7 hrs) in Sprague-Dawley rat at 15 mg/kg, po. In kind it is ADME, organism-based. More on the design: time < 7 hr, dose 15 mg/kg, route oral. The note with it: plasma. A digest of the protocol: as §2
A short description of data set [14]: Tmax in Sprague-Dawley rat at 90 mg/kg, po. The class given is ADME, organism-based. Further details: dose 90 mg/kg, route oral. The note with it: in vivo. In a few lines: as §2
The nature of data set [15]: AUC (0 to 24 hrs) in Beagle dog at 75 mg/kg, po. The class given is ADME, organism-based, Canis lupus familiaris. More on the design: time < 24 hr, dose 75 mg/kg, route oral. The note with it: plasma. In a few lines:
(§3)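 Single oral dose given as a solution in 20% hydroxypropyl-β-cyclodextrin to Beagle dogs, three per dose. Blood was taken on EDTA at 0.5, 1, 2, 4, 6, 8, 24 and 48 h, kept on ice away from light, and centrifuged at 4 °C within 1 h; plasma was stored at −20 °C. Analyte was protein-precipitated with acetonitrile and measured by LC-MS (LOQ ≥5.00 ng/mL). Noncompartmental parameters.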

Data set [16] in a line: Tmax in Beagle dog at 75 mg/kg, po. Further details: dose 75 mg/kg, route oral. The note with it: in vivo. The class given is ADME, organism-based, Canis lupus familiaris. A digest of the protocol: as §3
The nature of data set [17]: AUC (0 to 24 hrs) in Beagle dog at 15 mg/kg, po. In kind it is ADME, organism-based, Canis lupus familiaris. Further details: time < 24 hr, dose 15 mg/kg, route oral. The note with it: plasma. A digest of the protocol:
as §3

Data set [18] in a line: Cmax in Beagle dog at 75 mg/kg, po. The class given is ADME, organism-based, Canis lupus familiaris. Further details: dose 75 mg/kg, route oral. The note with it: in vivo. In a few lines:
as §3

A short description of data set [19]: AUC (0 to 24 hrs) in Sprague-Dawley rat at 90 mg/kg, po. In kind it is ADME, organism-based. More on the design: time < 24 hr, dose 90 mg/kg, route oral. The note with it: plasma. In a few lines: as §2
A short description of data set [20]: Cmax in Beagle dog at 15 mg/kg, po. In kind it is ADME, organism-based, Canis lupus familiaris. Further details: dose 15 mg/kg, route oral. The note with it: in vivo. In a few lines: as §3
The nature of data set [21]: Tmax in Beagle dog at 15 mg/kg, po. In kind it is ADME, organism-based, Canis lupus familiaris. More on the design: dose 15 mg/kg, route oral. The note with it: in vivo. A digest of the protocol:
as §3

Each structure is given as a SMILES string. Where only a bound is given, the exact number is not on record here.

For the molecule `Nc1ccn([C@@H]2O[C@H](CO)[C@@H](O)C23CC3)c(=O)n1`, the CC50 at 72 h in data set [1] and in data set [7] was > 98.4 µM in each case. The Tmax (as a rule, the time at which the peak concentration occurs) amounted to 1 h in [2] and 1.3 h in [9]. Also, the Cmax (commonly the highest concentration seen after dosing) in data set [3] came out at 527 ng/mL; in data set [6] it was 85 ng/mL. The AUC(0-t) (usually the area under the concentration-time curve up to a stated or last time point) at 7 h in data set [4] was determined as 1640 ng·h/mL; in data set [8], 248 ng·h/mL. Also, the EC50 (in general, the midpoint of the concentration-response curve) in [5] turned out to be 7.3 µM.

For `CC(C)C(=O)O[C@@H]1[C@@H](CO)O[C@@H](n2ccc(N)nc2=O)C12CC2`, the CC50 at 72 h in data set [1] and in data set [7] was > 98.4 µM in each case. Further, the Tmax in [2] is 0.7 h. Moreover, in [5], the EC50 was found to be 42.8 µM. The highest level in data set [6] (Cmax) was 184 ng/mL. The molecule further displayed an AUC(0-t) at 7 h in data set [8] of 2620 ng·h/mL.

For the molecule `CC(C)C(=O)OC[C@H]1O[C@@H](n2ccc(N)nc2=O)C2(CC2)[C@@H]1OC(=O)C(C)C`, the Cmax in data set [10] was 2390 ng/mL; in data set [11] it was 11400 ng/mL; in data set [18], 42800 ng/mL; in [20], 6300 ng/mL. For the same molecule, the Tmax in data set [12] was found to be 0.8 h; in data set [14], 0.7 h; in [16] it was 1.3 h; in [21], 1.5 h. In addition, the CC50 at 72 h in data set [1] and in data set [7] was > 98.4 µM in each case. Besides, the AUC(0-t) at 7 h in [13] was determined as 7220 ng·h/mL. In addition, the exposure AUC(0-t) at 24 h in [15] was 204000 ng·h/mL; in data set [17] it was 37000 ng·h/mL; in data set [19] it was 40000 ng·h/mL. In addition, the EC50 in data set [5] was 20.3 µM.

Regarding `C[C@@]1(F)[C@H](O)[C@@H](CO)O[C@H]1n1ccc(N)nc1=O`, the CC50 at 72 h in data set [1] and in [7] was > 98.4 µM throughout. Also, the EC50 in data set [5] turned out to be 1.9 µM.

For `C[C@@]1(O)[C@H](O)[C@@H](CO)O[C@H]1n1ccc(N)nc1=O`, the CC50 at 72 h in data set [1] and in [7] was > 98.4 µM each time. Moreover, the EC50 in data set [5] is 4.6 µM.

`[N-]=[N+]=N[C@]1(CO)O[C@@H](n2ccc(N)nc2=O)[C@H](O)[C@@H]1O` [4'-AZIDOCYTIDINE]: the CC50 at 72 h in [1] and in [7] was > 98.4 µM throughout. Further, the EC50 in data set [5] was 4.3 µM.
